# Sampled rows, rich in hits. Any-hit rate of the full collection: about 1.9%.
# aDG glyco act: increases alpha dystroglycan glycosylation; Pro5-aDG cells, alpha-DG glycosylation AlphaScreen (IIH6); 0% Pro5, 100% B10-LARGE cell signal; activation, % at 10 µM; 360,000 compounds, 0.22% hits; AID 624168;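 active means activation of at least 8% versus controls, or a plate z-score of at least 8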;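 further: Pro5 are CHO cells carrying HIG-tagged alpha-DG that lacks glycosylation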
# Glyco luc inh: blocks N-linked glycosylation in D54 reporter cells | reporter increase, % at 12.5 µM | D54 ERlucT glycosylation luciferase reporter, 24 h; percent of 100 nM tunicamycin response | 360,000 compounds, 0.23% hits;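 active means mean luciferase reporter signal, scaled so untreated is 0 and the glycosylation-blocking control 100, at or above a set limit in every replicate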;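 further: luciferase carries N-glycosylation sites so blocking glycosylation raises the light; 0% = median of neutral control wells and 100% = median of 100 nM tunicamycin wells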
# MsrA inhibitor: bovine MsrA inhibition; purified bovine MsrA, absorbance read-out; inhibition, % at 15.5 µM; 360,000 compounds, 0.75% hits; AID 651718;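 further: 0% = vehicle wells with enzyme and 100% = reference inhibitor wells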
# UCH37 inh: inhibitors of human deubiquitinating enzyme UCH37; AID 588478; 330,000 compounds, 0.33% hits; purified proteasome/UCH37, Ub-AMC cleavage fluorescence; inhibition, % (test concentration not listed);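 active means mean inhibition over replicate wells above about 20%, limit read from the data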;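 further: 0% = compound-free wells with enzyme and 100% = wells lacking proteasome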
# Target sequence (Q9Y5K5 whole entry, looked up): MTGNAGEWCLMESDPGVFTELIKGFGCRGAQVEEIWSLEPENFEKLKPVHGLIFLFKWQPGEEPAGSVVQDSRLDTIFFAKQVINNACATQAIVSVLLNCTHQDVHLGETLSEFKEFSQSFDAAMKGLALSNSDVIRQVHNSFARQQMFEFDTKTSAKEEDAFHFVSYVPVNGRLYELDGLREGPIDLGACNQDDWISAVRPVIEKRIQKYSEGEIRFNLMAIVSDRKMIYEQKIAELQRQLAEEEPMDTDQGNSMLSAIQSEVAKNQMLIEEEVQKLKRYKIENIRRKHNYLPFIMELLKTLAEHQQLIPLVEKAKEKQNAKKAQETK
#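 Signal – fluorescence, ex 355 nm, em 460 nm · System – Proteasome-bound UCH37 · Input – 0.15 nM proteasome as dispensed · Timing – 30 min preincubation with enzyme, 25 min cleavage at room temperature · Read-out basis – percent inhibition of cleavage signal versus uninhibited and no-proteasome wells · Medium – Tris-HCl pH 7.4 with ATP-MgCl2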
# bovine MsrA act: activates bovine MsrA enzyme; purified bovine MsrA, absorbance read-out; activation, % at 10.6 µM; 360,000 compounds, 0.3% hits; in the data active means activation above about 7.5%;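 further: 0% = vehicle and 100% = reference activator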
# Vif inh: inhibitors of HIV Vif | HEK293T cells, Vif self-association by quenched fluorescence, imaging, 24 h | inhibition, % at 7.49 µM | 340,000 compounds, 0.35% hits; in the data active means inhibition above about 50%, passing the limit was not always enough
# MsrA inh confirm: bovine MsrA inhibition, confirmed; shares compounds with MsrA inhibitor; purified bovine MsrA, absorbance read-out; inhibition, % at 15.5 µM; 2,300 compounds, 41% hits;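 further: coupled to thioredoxin reductase with NADPH and selenocystamine and DMSO as substrate; 0% = vehicle only and 100% = full effect of reference inhibitor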
# The depositor's hits bear a star; i = inactive; ? = inconclusive; . = not tested or not shown. Unless noted, no stated cut-off is given here; in the data, active means inhibition above about 4.5%; inactive means the rest.
SMILES,aDG glyco act,Glyco luc inh,MsrA inhibitor,UCH37 inh,bovine MsrA act,Vif inh,MsrA inh confirm
c1ccc(N=Nc2cn[nH]c2-c2ccco2)cc1,-1,-3,6.9*,3,-4,.,5
CC(=O)Nc1nc2cc3c(cc2s1)OCO3,1,-2,0,1,-2,-5,.
O=c1c2c(-c3ccc(Cl)cc3)csc2ncn1N=Cc1cccc([N+](=O)[O-])c1O,.,.,.,6,.,.,.
COc1ccc(O[C@H]2C=C[C@@H](c3ccccc3)O[C@@H]2CON=CC[C@@H]2C=C[C@H](OC(C)=O)[C@@H](COC(C)=O)O2)cc1,.,.,.,1,.,.,.
COCc1cc(C)nc(OCC(=O)NN=Cc2ccc(-c3cc([N+](=O)[O-])ccc3Cl)o2)c1C#N,.,.,.,2,.,.,.
Fc1ccccc1Nc1nc2ccccc2n2nnnc12,0,-1,11*,3,-4,26,7.3*
Cc1cc(C)cc(OC(C)c2ccnc3nc(N=CN(C)C)nn23)c1 (configuration not stated),.,.,.,-71,.,.,.
COc1cc(C=NNC(=O)CC2C(=O)NN=C2C)ccc1O (configuration not stated),.,.,.,0,.,.,.
Cn1cnc([N+](=O)[O-])c1S(=O)(=O)Oc1ccccc1,0,22,17*,9,-3,-3,12*
O=C(Nc1ccccc1)C1=C[C@H](C2CCCCC2)C[C@H](OCCCCO)O1,0,-3,-1,2,-2,25,.
COCc1cc(C)nc(N/N=C/c2ccc(-c3cc(C(=O)O)ccc3Cl)o2)c1C#N,.,.,5.3*,.,.,.,1
C=CCNc1nc(N)c(C(=O)Nc2cc(C)on2)s1,0,1,6.2*,11,-6,-3,3
CCc1nc(SCC(=O)N2CCCC2)c2c(=O)n(C)c(=O)n(C)c2n1,0,1,2,3,-2,-6,.
N#CC(c1ccc(O)cc1)N1CCN(C(C#N)c2ccc(O)cc2)CC1 (configuration not stated),0,1,5.0*,.,-5,-5,1
CCOC(=O)c1c(C)nc(C)c(C(=O)OCC)c1-c1ccccc1,0,1,.,-2,-3,1,.
Cc1ccc(C=NNc2cc(C)nc(NCc3ccccc3)n2)cc1,.,.,.,2,.,.,.
CNc1ncc(C(=O)c2ccc(F)cc2)s1,0,0,4.7*,12,-10,2,3
NS(=O)(=O)c1cccc(NC(=O)/C=C/c2cccs2)c1,0,0,5.1*,6,-4,-1,4
O=C(O)CC1S/C(=N/N=C/C=C/c2ccccc2[N+](=O)[O-])NC1=O (configuration not stated),0,5,6.2*,.,-4,-1,6.3*
COc1ccc(/C=N/NC(=O)c2[nH]c3ccc(Cl)cc3c2-c2ccccc2)c(C(=O)O)c1OC,0,13,5.2*,.,-3,-13,6.5*
CC(/C=C/c1ccc(N(C)C)cc1)=N/N=C1/NC(=O)CC(C(=O)Nc2ccccc2)S1 (configuration not stated),.,.,.,0,.,.,.
O=C(N/N=C\C=C\c1ccc2c(c1)OCO2)c1ccc(F)cc1,0,1,6.4*,.,-5,.,4.9*
O=C(/C=C/c1cccs1)Nc1nccs1,0,-7,6.4*,-43,-6,-14,7.2*
S=c1[nH]nc(-c2ccncc2)n1/N=C/C=C/c1ccco1,0,-1,7.1*,.,-5,7,4.9*
Cn1cnc([N+](=O)[O-])c1S(=O)(=O)Nc1ccccc1,2,2,16*,5,-2,23,8.1*
SMILES,aDG glyco act,Glyco luc inh,MsrA inhibitor,UCH37 inh,bovine MsrA act,Vif inh,MsrA inh confirm
C[n+]1ccccc1/C=C/c1ccc2ncccc2c1,0,-2,6.9*,3,-4,-8,6.9*
CC(=NNC(=O)C1CC1)c1ccc(C)cc1C,.,.,.,6,.,.,.
FC(F)(F)c1nc2ccccc2nc1NN=Cc1ccc(Cl)cc1,.,.,.,5,.,.,.
COCCCn1c(SCC(=O)c2c(N)n(C3CC3)c(=O)[nH]c2=O)nnc1-c1ccccc1Cl,0,2,-1,.,0,0,.
O=C(c1ccco1)N1CCN(S(=O)(=O)N2CCOCC2)CC1,0,1,0,2,-4,-15,.
COC(=O)c1nc(-c2ccc(C)cc2)oc1N(C)C,0,2,4.8*,-131,-4,0,2
NC(=O)Cc1nc(-c2ccc(F)cc2)cs1,0,2,1,4,-1,-7,.
COc1ccc(C(C)=NNC(=O)CNC(=O)c2ccco2)c(OC)c1,.,.,.,-2,.,.,.
C#CCOCCOCCOCCNc1nc(N2CCN(C(=O)[C@H]([C@@H](C)CC)n3cc(CCC(=O)O)nn3)CC2)nc(N2CCN(C(=O)[C@H](C)n3cc(CCCN=C(N)N)nn3)CC2)n1,0,-1,1,4,-2,-3,.
CNc1oc(-c2ccc(Cl)cc2)nc1C#N,0,2,4.8*,-383,-4,-1,2
O=C(C=NNC(=O)c1ccc(Cl)cc1Cl)c1ccccc1,.,.,.,1,.,.,.
CC(=O)c1ccc(-c2nc3ccccc3n2C)o1,0,0,6.7*,i,-1,7,2
N#C/C(=C(/O)c1ccc2c(c1)OCO2)c1nc2cc(C(F)(F)F)ccc2s1,0,1,1,.,-3,-1,.
Nc1nc(=S)c2ncn(C3CCCC3)c2[nH]1,0,1,5.0*,.,2,-3,4
COc1cccc(NC(=O)N2CCN(c3cccc(C)c3)C(C)C2)c1 (configuration not stated),0,3,0,-2,5,-11,.
CCc1c(C)nc2ncnn2c1Nc1ccc(C(C)=O)cc1,0,0,5.3*,11,-4,.,4
COC(=O)C(NC(=O)c1ccccc1)=C1C=C(C)OC(C)=C1,0,1,5.3*,6,0,2,4
COc1cc(C=Nn2nnnc2N)ccc1OCc1c(C)no[n+]1[O-],.,.,.,-5,.,.,.
COc1ccc([C@H]2CC(=O)C=C(c3ccc4ccccc4c3)C2)cc1OC,0,-3,0,3,-3,-3,.
ON=Cc1ccccc1OCc1ccc(Cl)cc1,.,.,.,2,.,.,.
CCOC(=O)NN=Cc1ccc([N+](=O)[O-])s1,.,.,.,7,.,.,.
COc1ccc(CC(C)=NNc2nc(C)cc(=O)[nH]2)cc1,.,.,.,1,.,.,.
Nc1cc2c3c(cccc3c1)C(=O)N(CCN1CCCC1)C2=O,0,?,1,6,-2,22,.
O=Cc1cn(-c2ccccc2)nc1-c1ccncc1,1,14,6.0*,3,-1,-3,2
COc1ccc(/C=N\NC(=O)/C(=C\Nc2nccc(C)n2)NC(=O)c2ccccc2)cc1,0,1,8.2*,.,-2,0,7.7*
O=[N+]([O-])c1ccc(N=NN(CCO)CCO)cc1,0,-1,5.3*,13,-13,-5,2
Cc1c(/C=N/Nc2ccc(F)cc2)c(O)n(C)c(=O)c1C#N,0,6,6.4*,-8,-15,5,6.7*
CC(=NNC(=O)C1COc2ccccc2O1)c1ccccn1 (configuration not stated),.,.,.,2,.,.,.
O=[N+]([O-])c1cc([N+](=O)[O-])c2n[nH]c(-c3ccccc3)c2c1,1,2,5.2*,.,-2,-2,5

# Bioassay records deposited in PubChem BioAssay by several laboratories.
